Results: ChEMBL document CHEMBL1137077, “Design, synthesis, anti-HIV activities, and metabolic stabilities of alkenyldiarylmethane (ADAM) non-nucleoside reverse transcriptase inhibitors” (J Med Chem, 2004)

Columns and labels:
MT4 [1] = test: Effective concentration required to inhibit cytopathicity of HIV-1(IIIB) in MT-4 cells; Not active; type: functional, cell-based, Homo sapiens
Procedure, shortened: (§1)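 MT-4 cells resuspended at 6 × 10⁵ cells/mL and infected with HIV-1 IIIB or HIV-2 ROD at 100–300 CCID₅₀, with compound added at infection. Serial 5-fold dilutions were run in triplicate. After 5 days, viability was read by MTT reduction at 540 and 690 nm using the median OD of three wells. EC₅₀ is the concentration giving 50% protection from viral cytopathic effect.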

MT4 [2] = test: Evaluated for cytotoxicity in mock-infected MT-4 cells; type: functional; conditions: Homo sapiens
Procedure, shortened: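 Exponentially growing MT-4 cells were resuspended at 6 × 10⁵ cells/mL in mock-infected wells alongside infected wells, with serial 5-fold compound dilutions run in triplicate. MTT viability was read after 5 days at 540 and 690 nm using the median OD of three wells. CC₅₀ is the concentration reducing OD₅₄₀ of mock-infected controls by 50%.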

[3] = Half-life in rat plasma; type: ADME
[4] = tested on: Human immunodeficiency virus 2; test: Effective concentration required to inhibit cytopathicity of HIV-2(ROD) in MT-4 cells.; type: functional, organism-based; conditions: mt4; procedure, shortened: as §1
[5] = tested on: Human immunodeficiency virus 1; test: Effective concentration required to inhibit cytopathicity of HIV-1(IIIB) in MT-4 cells; type: functional, organism-based; conditions: Human immunodeficiency virus 1, MT4; procedure, shortened: as §1
MT4 [6] = test: Effective concentration required to inhibit cytopathicity of HIV-2(ROD) in MT-4 cells; type: functional, cell-based; conditions: Homo sapiens; procedure, shortened: as §1
MT4 [7] = test: Evaluated for the ability to inhibit cytopathicity of HIV-1(IIIB) in MT-4 cells; type: functional, cell-based; conditions: Homo sapiens; procedure, shortened: as §1

Compound	half-life [3] [min]	EC50 [4]	EC50 [5] [µM]	EC50 (MT4 [1])	CC50 (MT4 [2]) [µM]	EC50 (MT4 [6]) [µM]	EC50 (MT4 [7]) [µM]
COC(=O)CCC/C=C(/c1ccc(OC)c(OC)c1)c1cc(C)c(OC)c(C(=O)OC)c1	19.2	Not Active		Not Active	0.25		
CCCCCC=C(c1cc(Cl)c(OC)c(C(=S)OC)c1)c1cc(Cl)c(OC)c(C(=S)OC)c1		Not Active		Not Active	181		
COC(=O)CCCC=C(c1ccc(OC)c(OC)c1)c1ccc(OC)c(OC)c1	0.9	Not Active		Not Active	7.4		
COC(=O)c1cc(C(=CCCCc2ccccc2)c2cc(Cl)c(OC)c(C(=O)OC)c2)cc(Cl)c1OC	76.6		13.2		> 230	113	
CCCOC(=O)c1cc(C(=CCCCC(=O)OC)c2cc(C)c(OCCC)c(C(=O)OCCC)c2)cc(C)c1OCCC		Not Active		Not Active	> 209		
COC(=S)CCCC=C(c1cc(Cl)c(OC)c(C(=S)OC)c1)c1cc(Cl)c(OC)c(C(=S)OC)c1		Not Active	35.4		> 218		
COC(=O)CCCC=C(c1cc(Cl)c(OC)c(C(=O)SC)c1)c1cc(Cl)c(OC)c(C(=O)SC)c1	55.3	Not Active	1.8		> 224		
COC(=O)CCCC=C(c1ccc(OC)cc1OC)c1ccc(OC)cc1OC	2.6	Not Active		Not Active	5.9		
CCCCCC=C(c1cc(Cl)c(OC)c(C(C)=O)c1)c1cc(Cl)c(OC)c(C(C)=O)c1		Not Active		Not Active	47.1		
CCCOc1c(C)cc(C(=CCCCC(=O)OC)c2cc(C)c(OCCC)c(C(=O)OC)c2)cc1C(=O)OC		Not Active		Not Active	> 231		
CCOc1c(C)cc(C(=CCCCC(=O)OC)c2cc(C)c(OCC)c(C(=O)OC)c2)cc1C(=O)OC	9	Not Active	3.7		73		
COc1c(Cl)cc(C(=CCCCCO)c2cc(Cl)c(OC)c(CO)c2)cc1CO		Not Active		Not Active	30.7		
COC(=O)CCCC=C(c1cc(C#N)c(OC)c(C(=O)OC)c1)c1cc(C#N)c(OC)c(C(=O)OC)c1	12.4	Not Active	0.8		> 247		
COC(=O)CCC/C=C(\c1ccc(OC)c(OC)c1)c1cc(Cl)c(OC)c(C(=O)OC)c1		Not Active		Not Active	8.7		
CCOC(=O)c1cc(C(=CCCCC(=O)OC)c2cc(C)c(OCC)c(C(=O)OCC)c2)cc(C)c1OCC	37.7	Not Active	14.1		> 231		
COC(=O)c1cc(C(=CCCCC(=O)OC(C)C)c2cc(C)c(OC)c(C(=O)OC)c2)cc(C)c1OC	1.7	Not Active	3.5		59.5		
COCCCCC=C(c1cc(Cl)c(OC)c(COC)c1)c1cc(Cl)c(OC)c(COC)c1		Not Active		Not Active	34		
COC(=O)CCCC(CCCC(=O)OC)=C(c1cc(Br)c(OC)c(C(=O)OC)c1)c1cc(Br)c(OC)c(C(=O)OC)c1		Not Active		Not Active	78.1		

Continued, in another order:

half-life [3] [min]	EC50 [4]	EC50 [5] [µM]	Compound	EC50 (MT4 [1])	CC50 (MT4 [2]) [µM]	EC50 (MT4 [6]) [µM]	EC50 (MT4 [7]) [µM]
9	Not Active	0.8	COC(=O)CCC/C=C(\c1cc(C)c(OC)c(C(=O)OC)c1)c1cc(Cl)c(OC)c(C(=O)OC)c1		19.1		
5.2	Not Active	3.5	CCCOC(=O)CCCC=C(c1cc(C)c(OC)c(C(=O)OC)c1)c1cc(C)c(OC)c(C(=O)OC)c1		93.4		
35.1	Not Active		COCCCCC=C(c1cc(Br)c(OC)c(C(=O)OC)c1)c1cc(Br)c(OC)c(C(=O)OC)c1		28.6		2.8
6.2	Not Active	0.3	COC(=O)CCCC=C(c1cc(Br)c(OC)c(C(=O)OC)c1)c1cc(Br)c(OC)c(C(=O)OC)c1		91		
20.6	Not Active	1.1	C#CCCCC=C(c1cc(Cl)c(OC)c(C(=O)OC)c1)c1cc(Cl)c(OC)c(C(=O)OC)c1		143		
58.5	Not Active	3	C=CCCCC=C(c1cc(Br)c(OC)c(C(=O)OC)c1)c1cc(Br)c(OC)c(C(=O)OC)c1		62.3		
55		2.6	COC(=O)c1cc(C(=CCCCc2ccccc2)c2cc(Br)c(OC)c(C(=O)OC)c2)cc(Br)c1OC		> 198	29.3	
39.3		3.7	C=CCCCC=C(c1cc(Cl)c(OC)c(C(=O)OC)c1)c1cc(Cl)c(OC)c(C(=O)OC)c1		> 253	26.4	
5.8		0.6	COC(=O)CCCC=C(c1cc(Cl)c(OC)c(C(=O)OC)c1)c1cc(Cl)c(OC)c(C(=O)OC)c1		160	25	
3.4	Not Active	2.2	CCCOC(=O)CCCC=C(c1cc(Br)c(OC)c(C(=O)OC)c1)c1cc(Br)c(OC)c(C(=O)OC)c1		114		
5.7	Not Active	2.7	COC(=O)c1cc(C(=CCCCC(=O)OC(C)C)c2cc(Br)c(OC)c(C(=O)OC)c2)cc(Br)c1OC		35.3		
18.9	Not Active	0.7	C#CCCCC=C(c1cc(Br)c(OC)c(C(=O)OC)c1)c1cc(Br)c(OC)c(C(=O)OC)c1		57.8		
7.4	Not Active	3.1	CCCOC(=O)CCCC=C(c1cc(Cl)c(OC)c(C(=O)OC)c1)c1cc(Cl)c(OC)c(C(=O)OC)c1		159		
42.9	Not Active	1	COC(=O)CCCC=C(c1cc(C)c(OC)c(C(=O)OC)c1)c1cc(C)c(OC)c(C(=O)OC)c1		6.1		
